Measurements reported in ChEMBL document CHEMBL3797186, “Single Residue Substitutions That Confer Voltage-Gated Sodium Ion Channel Subtype Selectivity in the NaV1.7 Inhibitory Peptide GpTx-1” (J Med Chem, 2016).
Positions of bridges follow the written chain, without caps; N, C: chain ends. Non-standard residues stand in square brackets, D forms with d. Residues, ends and D or L forms follow the SMILES beside them. 1Nal = N[C@@H](Cc1cccc2ccccc12)C(=O)O

Key:
[1] = target: Sodium channel protein type 9 subunit alpha (Homo sapiens, UniProt Q15858); test: Inhibition of human Nav1.7 expressed in HEK293 cells assessed as inward peak current by ion-works quattro patch clamp electrophysiology method; format: cell-based
Chain of Sodium channel protein type 9 subunit alpha (Q15858 whole entry): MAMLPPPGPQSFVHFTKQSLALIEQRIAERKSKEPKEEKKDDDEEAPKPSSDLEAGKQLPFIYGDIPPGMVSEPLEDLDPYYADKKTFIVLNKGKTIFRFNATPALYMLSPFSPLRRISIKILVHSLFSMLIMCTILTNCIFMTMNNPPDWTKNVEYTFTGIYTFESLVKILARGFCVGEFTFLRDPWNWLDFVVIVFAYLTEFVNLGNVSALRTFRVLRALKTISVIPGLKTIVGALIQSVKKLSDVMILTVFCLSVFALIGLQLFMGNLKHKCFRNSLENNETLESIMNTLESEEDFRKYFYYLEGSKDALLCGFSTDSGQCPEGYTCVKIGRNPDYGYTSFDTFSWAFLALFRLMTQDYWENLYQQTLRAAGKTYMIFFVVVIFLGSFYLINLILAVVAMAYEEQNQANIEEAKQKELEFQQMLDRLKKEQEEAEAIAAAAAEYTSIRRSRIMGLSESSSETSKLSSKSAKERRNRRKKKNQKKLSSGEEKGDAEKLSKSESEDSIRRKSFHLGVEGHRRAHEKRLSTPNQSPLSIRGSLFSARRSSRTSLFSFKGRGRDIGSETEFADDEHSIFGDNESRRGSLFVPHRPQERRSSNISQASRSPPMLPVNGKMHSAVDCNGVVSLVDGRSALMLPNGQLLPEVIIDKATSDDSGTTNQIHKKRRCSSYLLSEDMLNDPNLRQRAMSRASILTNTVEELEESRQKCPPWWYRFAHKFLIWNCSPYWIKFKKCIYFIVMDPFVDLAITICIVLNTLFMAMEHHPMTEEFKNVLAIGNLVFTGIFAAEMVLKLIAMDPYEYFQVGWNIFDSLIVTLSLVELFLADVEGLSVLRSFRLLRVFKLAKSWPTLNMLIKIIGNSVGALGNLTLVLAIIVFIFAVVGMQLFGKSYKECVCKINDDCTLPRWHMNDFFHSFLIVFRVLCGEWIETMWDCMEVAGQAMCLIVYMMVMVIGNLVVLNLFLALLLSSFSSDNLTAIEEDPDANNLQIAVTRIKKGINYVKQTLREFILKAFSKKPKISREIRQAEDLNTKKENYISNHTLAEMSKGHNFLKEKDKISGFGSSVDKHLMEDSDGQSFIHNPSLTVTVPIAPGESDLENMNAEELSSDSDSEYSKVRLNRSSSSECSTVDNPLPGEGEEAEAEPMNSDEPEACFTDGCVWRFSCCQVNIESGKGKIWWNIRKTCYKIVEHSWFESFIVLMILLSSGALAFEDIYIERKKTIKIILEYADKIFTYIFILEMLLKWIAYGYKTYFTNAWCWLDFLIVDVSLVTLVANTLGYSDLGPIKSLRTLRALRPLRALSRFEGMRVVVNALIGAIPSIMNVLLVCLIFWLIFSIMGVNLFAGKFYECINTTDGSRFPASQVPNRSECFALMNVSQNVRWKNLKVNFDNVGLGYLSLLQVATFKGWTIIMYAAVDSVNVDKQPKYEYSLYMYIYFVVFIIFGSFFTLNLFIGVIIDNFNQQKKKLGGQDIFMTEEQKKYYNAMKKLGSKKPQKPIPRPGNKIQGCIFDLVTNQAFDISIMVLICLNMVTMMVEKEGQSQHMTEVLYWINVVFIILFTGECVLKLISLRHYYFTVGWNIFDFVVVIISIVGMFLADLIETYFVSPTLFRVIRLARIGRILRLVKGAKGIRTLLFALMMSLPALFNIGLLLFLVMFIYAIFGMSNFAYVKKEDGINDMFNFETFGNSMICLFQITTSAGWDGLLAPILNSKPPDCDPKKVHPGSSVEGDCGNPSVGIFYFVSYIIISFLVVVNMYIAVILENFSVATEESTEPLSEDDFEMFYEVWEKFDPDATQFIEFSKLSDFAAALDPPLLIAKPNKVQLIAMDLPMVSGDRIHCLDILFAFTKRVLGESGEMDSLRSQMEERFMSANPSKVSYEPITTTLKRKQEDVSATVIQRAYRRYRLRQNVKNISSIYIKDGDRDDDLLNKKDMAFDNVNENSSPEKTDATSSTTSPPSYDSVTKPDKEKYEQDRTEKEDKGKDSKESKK

[2] = target: Sodium channel protein type 5 subunit alpha (Homo sapiens, UniProt Q14524); test: Inhibition of human Nav1.5 expressed in HEK293 cells assessed as inward peak current by ion-works quattro patch clamp electrophysiology method; format: cell-based
Chain of Sodium channel protein type 5 subunit alpha (Q14524 whole entry): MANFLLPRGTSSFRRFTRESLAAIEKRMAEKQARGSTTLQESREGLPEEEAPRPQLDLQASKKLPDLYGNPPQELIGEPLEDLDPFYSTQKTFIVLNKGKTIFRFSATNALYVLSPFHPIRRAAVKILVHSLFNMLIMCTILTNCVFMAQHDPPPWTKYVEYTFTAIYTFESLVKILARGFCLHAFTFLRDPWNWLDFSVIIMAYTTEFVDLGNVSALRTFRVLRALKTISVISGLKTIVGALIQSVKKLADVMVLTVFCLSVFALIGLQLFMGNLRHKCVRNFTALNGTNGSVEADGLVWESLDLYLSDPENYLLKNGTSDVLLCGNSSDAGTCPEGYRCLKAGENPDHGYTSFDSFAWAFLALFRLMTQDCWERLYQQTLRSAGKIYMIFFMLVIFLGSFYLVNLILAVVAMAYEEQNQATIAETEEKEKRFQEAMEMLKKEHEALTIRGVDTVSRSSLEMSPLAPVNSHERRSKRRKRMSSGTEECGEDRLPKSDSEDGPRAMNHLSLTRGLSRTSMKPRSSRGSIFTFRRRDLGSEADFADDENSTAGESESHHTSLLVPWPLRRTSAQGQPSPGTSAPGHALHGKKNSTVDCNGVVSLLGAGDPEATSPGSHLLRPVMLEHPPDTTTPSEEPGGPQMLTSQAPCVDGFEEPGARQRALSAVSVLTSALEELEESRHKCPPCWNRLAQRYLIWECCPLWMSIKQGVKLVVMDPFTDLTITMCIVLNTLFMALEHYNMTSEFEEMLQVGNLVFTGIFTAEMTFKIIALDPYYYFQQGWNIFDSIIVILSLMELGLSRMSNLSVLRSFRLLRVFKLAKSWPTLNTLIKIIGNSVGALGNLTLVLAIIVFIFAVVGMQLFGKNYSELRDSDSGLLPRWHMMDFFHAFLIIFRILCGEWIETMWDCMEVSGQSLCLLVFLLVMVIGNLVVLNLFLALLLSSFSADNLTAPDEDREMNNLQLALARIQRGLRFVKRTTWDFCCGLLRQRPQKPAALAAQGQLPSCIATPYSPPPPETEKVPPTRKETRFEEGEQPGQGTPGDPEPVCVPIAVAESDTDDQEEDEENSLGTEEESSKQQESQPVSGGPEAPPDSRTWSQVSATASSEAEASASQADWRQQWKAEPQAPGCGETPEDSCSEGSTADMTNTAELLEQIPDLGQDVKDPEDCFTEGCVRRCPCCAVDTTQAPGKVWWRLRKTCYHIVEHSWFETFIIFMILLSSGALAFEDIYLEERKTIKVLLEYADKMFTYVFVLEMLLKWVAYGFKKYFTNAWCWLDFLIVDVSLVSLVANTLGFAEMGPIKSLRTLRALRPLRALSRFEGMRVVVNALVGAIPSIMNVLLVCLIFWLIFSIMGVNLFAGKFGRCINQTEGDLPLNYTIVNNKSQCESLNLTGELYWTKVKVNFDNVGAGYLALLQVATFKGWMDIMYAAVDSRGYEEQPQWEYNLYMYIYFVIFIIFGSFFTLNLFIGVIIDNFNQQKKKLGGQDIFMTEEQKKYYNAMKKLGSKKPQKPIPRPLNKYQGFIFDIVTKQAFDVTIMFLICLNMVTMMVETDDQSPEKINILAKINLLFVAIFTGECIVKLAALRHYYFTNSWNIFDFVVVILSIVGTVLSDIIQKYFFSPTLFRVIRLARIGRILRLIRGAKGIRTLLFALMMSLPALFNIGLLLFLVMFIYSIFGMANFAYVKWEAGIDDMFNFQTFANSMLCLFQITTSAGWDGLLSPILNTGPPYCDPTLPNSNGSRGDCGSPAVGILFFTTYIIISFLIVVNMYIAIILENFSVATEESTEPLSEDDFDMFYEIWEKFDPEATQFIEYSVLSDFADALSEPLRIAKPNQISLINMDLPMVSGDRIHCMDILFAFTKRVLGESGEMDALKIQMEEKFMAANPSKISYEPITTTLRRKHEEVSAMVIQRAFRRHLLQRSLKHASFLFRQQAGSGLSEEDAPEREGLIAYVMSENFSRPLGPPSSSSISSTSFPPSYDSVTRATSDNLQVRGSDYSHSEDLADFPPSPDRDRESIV
Summary of the method: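 Stable HEK293 line expressing human NaV1.5, recorded by population patch clamp on the IonWorks Quattro.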

## CC[C@H](C)[C@@H]1NC(=O)[C@@H]2CSSC[C@@H]3NC(=O)[C@H](C(C)C)NC(=O)[C@H](CC(C)C)NC(=O)[C@H](CC(N)=O)NC(=O)[C@@H]4CCCN4C(=O)[C@H](CCCNC(=N)N)NC(=O)[C@H](CSSC[C@H](NC(=O)[C@@H](N)CC(=O)O)C(=O)N[C@@H](CC(C)C)C(=O)NCC(=O)N[C@@H](Cc4ccccc4)C(=O)N[C@@H](CCSC)C(=O)N[C@@H](CCCNC(=N)N)C(=O)N[C@@H](CCCCN)C(=O)N2)NC(=O)[C@H](CSSC[C@@H](C(=O)N[C@@H](CCCCN)C(=O)N[C@@H](Cc2ccc(O)cc2)C(=O)N[C@@H](CCCCN)C(=O)N[C@@H](Cc2ccccc2)C(N)=O)NC(=O)[C@H](Cc2c[nH]c4ccccc24)NC(=O)[C@H](CCCCN)NC(=O)[C@H](Cc2cnc[nH]2)NC(=O)[C@H]([C@@H](C)O)NC(=O)[C@H](CCCNC(=N)N)NC(=O)[C@H](CO)NC3=O)NC(=O)[C@H](CCCCN)NC(=O)[C@H](CC(=O)O)NC(=O)[C@H](CC(N)=O)NC(=O)[C@H](CC(=O)O)NC(=O)[C@@H]2CCCN2C1=O (H-DCLGFMRKCIPDNDKCCRPNLVCSRTHKWCKYKF-NH2; disulfide 2-17, 9-23, 16-30)
[1]
  IC50: 50 nM
[2]
  IC50: > 5000 nM

## CC[C@H](C)[C@@H]1NC(=O)[C@@H]2CSSC[C@@H]3NC(=O)[C@H](C(C)C)NC(=O)[C@H](CC(C)C)NC(=O)[C@H](CC(N)=O)NC(=O)[C@@H]4CCCN4C(=O)[C@H](CCCNC(=N)N)NC(=O)[C@H](CSSC[C@H](NC(=O)[C@@H](N)CC(=O)O)C(=O)N[C@@H](CC(C)C)C(=O)NCC(=O)N[C@@H](Cc4ccccc4)C(=O)N[C@@H](CCSC)C(=O)N[C@@H](CCCNC(=N)N)C(=O)N[C@@H](CCCCN)C(=O)N2)NC(=O)[C@H](CSSC[C@@H](C(=O)N[C@@H](CCCCN)C(=O)N[C@@H](Cc2ccc(O)cc2)C(=O)N[C@H](C(=O)N[C@@H](Cc2ccccc2)C(N)=O)C(C)C)NC(=O)[C@H](Cc2c[nH]c4ccccc24)NC(=O)[C@H](CCCCN)NC(=O)[C@H](Cc2c[nH]cn2)NC(=O)[C@H]([C@@H](C)O)NC(=O)[C@H](CCCNC(=N)N)NC(=O)[C@H](CO)NC3=O)NC(=O)[C@H](CCCCN)NC(=O)[C@H](CC(=O)O)NC(=O)[C@H](CC(N)=O)NC(=O)[C@H](Cc2cccc3ccccc23)NC(=O)[C@@H]2CCCN2C1=O (H-DCLGFMRKCIP[1Nal]NDKCCRPNLVCSRTHKWCKYVF-NH2; disulfide 2-17, 9-23, 16-30)
[1]
  IC50: 100 nM
[2]
  IC50: > 5000 nM

## CC[C@@H](C)[C@H]1NC(=O)[C@H]2CSSC[C@@H]3NC(=O)[C@@H](C(C)C)NC(=O)[C@H](CC(C)C)NC(=O)[C@@H](CC(N)=O)NC(=O)[C@@H]4CCCN4C(=O)[C@H](CCCNC(=N)N)NC(=O)[C@H](CSSC[C@H](NC(=O)[C@@H](CC(=O)O)NC(=O)[C@@H](C)N)C(=O)N[C@@H](CC(C)C)C(=O)NCC(=O)N[C@@H](Cc4ccccc4)C(=O)N[C@H](CCSC)C(=O)N[C@@H](CCCNC(=N)N)C(=O)N[C@@H](CCCCN)C(=O)N2)NC(=O)[C@@H](CSSC[C@@H](C(=O)N[C@@H](CCCCN)C(=O)N[C@@H](Cc2ccc(O)cc2)C(=O)N[C@H](C(=O)N[C@@H](Cc2ccccc2)C(N)=O)C(C)C)NC(=O)[C@@H](Cc2c[nH]c4ccccc24)NC(=O)[C@H](CCCCN)NC(=O)[C@H](Cc2cnc[nH]2)NC(=O)[C@@H]([C@H](C)O)NC(=O)[C@@H](CCCNC(=N)N)NC(=O)[C@H](CO)NC3=O)NC(=O)[C@@H](CCCCN)NC(=O)[C@H](CC(=O)O)NC(=O)[C@@H](CC(N)=O)NC(=O)[C@H](CC(=O)O)NC(=O)[C@@H]2CCCN2C1=O
[1]
  IC50: 370 nM
[2]
  IC50: > 5000 nM

## CC[C@H](C)[C@@H]1NC(=O)[C@@H]2CSSC[C@@H]3NC(=O)[C@H](C(C)C)NC(=O)[C@H](CC(C)C)NC(=O)[C@H](CC(N)=O)NC(=O)[C@@H]4CCCN4C(=O)[C@H](CCCNC(=N)N)NC(=O)[C@H](CSSC[C@H](NC(=O)[C@@H](N)CC(=O)O)C(=O)N[C@@H](CC(C)C)C(=O)NCC(=O)N[C@@H](Cc4ccccc4)C(=O)N[C@@H](CCSC)C(=O)N[C@@H](CCCNC(=N)N)C(=O)N[C@@H](CCCCN)C(=O)N2)NC(=O)[C@H](CSSC[C@@H](C(=O)N[C@@H](CCCCN)C(=O)N[C@@H](Cc2ccc(O)cc2)C(=O)N[C@H](C(=O)N[C@@H](Cc2ccccc2)C(N)=O)C(C)C)NC(=O)[C@H](Cc2c[nH]c4ccccc24)NC(=O)[C@H](CCCCN)NC(=O)[C@H](Cc2cnc[nH]2)NC(=O)[C@H]([C@@H](C)O)NC(=O)[C@H](CCCNC(=N)N)NC(=O)[C@H](CO)NC3=O)NC(=O)[C@H](CCCCN)NC(=O)[C@H](CC(=O)O)NC(=O)[C@H](Cc2c[nH]c3ccccc23)NC(=O)[C@H](CC(=O)O)NC(=O)[C@@H]2CCCN2C1=O (H-DCLGFMRKCIPDWDKCCRPNLVCSRTHKWCKYVF-NH2; disulfide 2-17, 9-23, 16-30)
[1]
  IC50: 80 nM
[2]
  IC50: > 5000 nM

## CC[C@H](C)[C@@H]1NC(=O)[C@@H]2CSSC[C@@H]3NC(=O)[C@H](C(C)C)NC(=O)[C@H](CC(C)C)NC(=O)[C@H](CC(N)=O)NC(=O)[C@@H]4CCCN4C(=O)[C@H](CCCNC(=N)N)NC(=O)[C@H](CSSC[C@H](NC(=O)[C@@H](N)CC(=O)O)C(=O)N[C@@H](CC(C)C)C(=O)NCC(=O)N[C@@H](Cc4ccccc4)C(=O)N[C@@H](CCSC)C(=O)N[C@@H](CCCNC(=N)N)C(=O)N[C@@H](CCCCN)C(=O)N2)NC(=O)[C@H](CSSC[C@@H](C(=O)N[C@@H](CCCCN)C(=O)N[C@@H](Cc2ccc(O)cc2)C(=O)N[C@H](C(=O)N[C@@H](Cc2ccccc2)C(N)=O)C(C)C)NC(=O)[C@H](Cc2c[nH]c4ccccc24)NC(=O)[C@H](CCCCN)NC(=O)[C@H](Cc2cnc[nH]2)NC(=O)[C@H](CCC(=O)O)NC(=O)[C@H](CCCNC(=N)N)NC(=O)[C@H](CO)NC3=O)NC(=O)[C@H](CCCCN)NC(=O)[C@H](CC(=O)O)NC(=O)[C@H](CC(N)=O)NC(=O)[C@H](CC(=O)O)NC(=O)[C@@H]2CCCN2C1=O (H-DCLGFMRKCIPDNDKCCRPNLVCSREHKWCKYVF-NH2; disulfide 2-17, 9-23, 16-30)
[1]
  IC50: 690 nM
[2]
  IC50: > 5000 nM

## CC[C@H](C)[C@@H]1NC(=O)[C@@H]2CSSC[C@@H]3NC(=O)[C@H](C(C)C)NC(=O)[C@H](CC(C)C)NC(=O)[C@H](CC(N)=O)NC(=O)[C@@H]4CCCN4C(=O)[C@H](CCCNC(=N)N)NC(=O)[C@H](CSSC[C@H](NC(=O)[C@@H](N)CC(=O)O)C(=O)N[C@@H](CC(C)C)C(=O)NCC(=O)N[C@@H](Cc4ccccc4)C(=O)N[C@@H](CCSC)C(=O)N[C@@H](CCCNC(=N)N)C(=O)N[C@@H](CCCCN)C(=O)N2)NC(=O)[C@H](CSSC[C@@H](C(=O)N[C@@H](CCCCN)C(=O)N[C@@H](Cc2ccc(O)cc2)C(=O)N[C@H](C(=O)N[C@@H](Cc2ccccc2)C(N)=O)C(C)C)NC(=O)[C@H](CCCNC(=N)N)NC(=O)[C@H](CCCCN)NC(=O)[C@H](Cc2cnc[nH]2)NC(=O)[C@H]([C@@H](C)O)NC(=O)[C@H](CCCNC(=N)N)NC(=O)[C@H](CO)NC3=O)NC(=O)[C@H](CCCCN)NC(=O)[C@H](CC(=O)O)NC(=O)[C@H](CC(N)=O)NC(=O)[C@H](CC(=O)O)NC(=O)[C@@H]2CCCN2C1=O (H-DCLGFMRKCIPDNDKCCRPNLVCSRTHKRCKYVF-NH2; disulfide 2-17, 9-23, 16-30)
[1]
  IC50: > 5000 nM
[2]
  IC50: > 5000 nM

## CC[C@H](C)[C@@H]1NC(=O)[C@@H]2CSSC[C@@H]3NC(=O)[C@H](C(C)C)NC(=O)[C@H](Cc4cccc5ccccc45)NC(=O)[C@H](CC(N)=O)NC(=O)[C@@H]4CCCN4C(=O)[C@H](CCCNC(=N)N)NC(=O)[C@H](CSSC[C@H](NC(=O)[C@@H](N)CC(=O)O)C(=O)N[C@@H](CC(C)C)C(=O)NCC(=O)N[C@@H](Cc4ccccc4)C(=O)N[C@@H](CCSC)C(=O)N[C@@H](CCCNC(=N)N)C(=O)N[C@@H](CCCCN)C(=O)N2)NC(=O)[C@H](CSSC[C@@H](C(=O)N[C@@H](CCCCN)C(=O)N[C@@H](Cc2ccc(O)cc2)C(=O)N[C@H](C(=O)N[C@@H](Cc2ccccc2)C(N)=O)C(C)C)NC(=O)[C@H](Cc2c[nH]c4ccccc24)NC(=O)[C@H](CCCCN)NC(=O)[C@H](Cc2c[nH]cn2)NC(=O)[C@H]([C@@H](C)O)NC(=O)[C@H](CCCNC(=N)N)NC(=O)[C@H](CO)NC3=O)NC(=O)[C@H](CCCCN)NC(=O)[C@H](CC(=O)O)NC(=O)[C@H](CC(N)=O)NC(=O)[C@H](CC(=O)O)NC(=O)[C@@H]2CCCN2C1=O (H-DCLGFMRKCIPDNDKCCRPN[1Nal]VCSRTHKWCKYVF-NH2; disulfide 2-17, 9-23, 16-30)
[1]
  IC50: 90 nM
[2]
  IC50: > 5000 nM

## CC[C@H](C)[C@@H]1NC(=O)[C@@H]2CSSC[C@@H]3NC(=O)[C@H](C(C)C)NC(=O)[C@H](CC(C)C)NC(=O)[C@H](CC(N)=O)NC(=O)[C@@H]4CCCN4C(=O)[C@H](CCCNC(=N)N)NC(=O)[C@H](CSSC[C@H](NC(=O)[C@H](CC(=O)O)NC(=O)[C@@H](N)Cc4c[nH]c5ccccc45)C(=O)N[C@@H](CC(C)C)C(=O)NCC(=O)N[C@@H](Cc4ccccc4)C(=O)N[C@@H](CCSC)C(=O)N[C@@H](CCCNC(=N)N)C(=O)N[C@@H](CCCCN)C(=O)N2)NC(=O)[C@H](CSSC[C@@H](C(=O)N[C@@H](CCCCN)C(=O)N[C@@H](Cc2ccc(O)cc2)C(=O)N[C@H](C(=O)N[C@@H](Cc2ccccc2)C(N)=O)C(C)C)NC(=O)[C@H](Cc2c[nH]c4ccccc24)NC(=O)[C@H](CCCCN)NC(=O)[C@H](Cc2cnc[nH]2)NC(=O)[C@H]([C@@H](C)O)NC(=O)[C@H](CCCNC(=N)N)NC(=O)[C@H](CO)NC3=O)NC(=O)[C@H](CCCCN)NC(=O)[C@H](CC(=O)O)NC(=O)[C@H](CC(N)=O)NC(=O)[C@H](CC(=O)O)NC(=O)[C@@H]2CCCN2C1=O
[1]
  IC50: 200 nM
[2]
  IC50: > 5000 nM
